Laboratory results published in ChEMBL document CHEMBL3286372, “Design, synthesis and structure-activity relationship of novel semi-synthetic flavonoids as antiproliferative agents” (2014).

Key:
HL-60(TB) = test: Growth inhibition of human HL-60(TB) cells after 48 hrs by coulter counting analysis; type: functional; settings: HL-60, 48 h
How it was run: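 Five-dose screen (0.01-100 µM, DMSO-solubilized, under 1% DMSO final), cells in RPMI 1640 + 10% FBS at 6×10^4 cells/ml, duplicate wells, 37 °C, 5% CO2, 48 h. Cells then diluted tenfold in saline and counted by Coulter counter with dilution correction. Controls held buffer/saline/DMSO at matching dilutions. GI50 derived from log concentration-percent growth inhibition curves.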

[1] = Growth inhibition of human LOXIMVI cells after 48 hrs by coulter counting analysis; type: functional; settings: LOX IMVI
How it was run: (§1)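 NCI five-dose screen at 0.01-100 µM, diluted from DMSO stocks in buffered saline (final DMSO <1%). Cells at 6×10^4 cells/ml in RPMI 1640 with 10% FBS, in duplicate wells, at 37 °C under 5% CO2 for 48 h. Cells diluted tenfold in saline and Coulter-counted. GI50, TGI and LC50 taken from log concentration-growth inhibition curves.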

[2] = Growth inhibition of human UACC62 cells after 48 hrs by coulter counting analysis; type: functional; settings: UACC-62, 48 h
How it was run: (§2)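 NCI five-dose screen, 0.01-100 µM, from DMSO stocks diluted in buffer saline (final DMSO <1%). Cells grown in RPMI 1640 + 10% FBS, seeded at 6×10^4 cells/ml, in duplicate wells. Exposure 48 h at 37 °C, 5% CO2. Cells diluted 10-fold in saline and counted by Coulter counter. GI50 derived from log concentration–percent growth inhibition curves. Controls carried matching PBS/saline/DMSO.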

786-0 = test: Growth inhibition of human 786-0 cells after 48 hrs by coulter counting analysis; type: functional; settings: 786-0, 48 h; how it was run: as §1
NCI-H460 [3] = test: Growth inhibition of human NCI-H460 cells after 48 hrs by coulter counting analysis; type: functional; settings: NCI-H460, 48 h
How it was run: (§3)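 Five-dose NCI-60 follow-up, 0.01–100 µM, made from DMSO stock in buffered saline (final DMSO <1%), in duplicate wells. Cells in RPMI 1640 with 10% FBS at 6×10^4 cells/ml, 37 °C, 5% CO2, 48 h. Cells diluted tenfold in saline, Coulter-counted and corrected for dilution. GI50, TGI and LC50 taken from log concentration–percent growth curves.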

Malme-3M = test: Growth inhibition of human MALME-3M cells after 48 hrs by coulter counting analysis; type: functional; how it was run: as §1
[4] = Growth inhibition of human OVCAR5 cells after 48 hrs by coulter counting analysis; type: functional; settings: OVCAR-5, 48 h; how it was run: as §3
U-251 = test: Growth inhibition of human U251 cells after 48 hrs by coulter counting analysis; type: functional; settings: U-251, 48 h; how it was run: as §2
[5] = Growth inhibition of human MOLT4 cells after 48 hrs by coulter counting analysis; type: functional; settings: MOLT-4, 48 h; how it was run: as §3
M14 = test: Growth inhibition of human M14 cells after 48 hrs by coulter counting analysis; type: functional; settings: M14, 48 h; how it was run: as §1
CCRF-CEM [6] = test: Growth inhibition of human CCRF-CEM cells after 48 hrs by coulter counting analysis; type: functional; how it was run: as §1
[7] = Growth inhibition of human EKVX cells after 48 hrs by coulter counting analysis; type: functional; how it was run: as §1
[8] = Growth inhibition of human NCI-ADR-RES cells after 48 hrs by coulter counting analysis; type: functional; how it was run: as §3
SW-620 = test: Growth inhibition of human SW620 cells after 48 hrs by coulter counting analysis; type: functional; settings: SW-620, 48 h; how it was run: as §3
SF-268 = test: Growth inhibition of human SF268 cells after 48 hrs by coulter counting analysis; type: functional; settings: SF-268, 48 h; how it was run: as §3
[9] = target: Glycogen synthase kinase-3 beta (Homo sapiens) (UniProt P49841); test: Inhibition of GSK-3beta (unknown origin) at 20 uM after 30 mins by scintillation counting analysis relative to control
How it was run: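 Recombinant kinases, cloned, expressed and purified in-house. Radiometric ³³P-ATP assay with kinase at ~10-50 nM final and 1-5 µg peptide or protein substrate. Compound at 20 µM final, in duplicate. Reaction started by adding ATP, run 30 min at ambient temperature, then spotted on P81 phosphocellulose. Plates washed in 1% phosphoric acid and counted by scintillation. No-substrate blank subtracted. Result is mean % activity change versus DMSO control.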

[10] = Growth inhibition of human RXF393 cells after 48 hrs by coulter counting analysis; type: functional; settings: RXF 393, 48 h; how it was run: as §3
SN12C = test: Growth inhibition of human SN12C cells after 48 hrs by coulter counting analysis; type: functional; how it was run: as §3
DU-145 = test: Growth inhibition of human DU145 cells after 48 hrs by coulter counting analysis; type: functional; settings: DU-145, 48 h; how it was run: as §1
SNB-19 = test: Growth inhibition of human SNB19 cells after 48 hrs by coulter counting analysis; type: functional; settings: SNB-19, 48 h; how it was run: as §3
MDA-MB-231 = test: Growth inhibition of human MDA-MB-231 cells after 48 hrs by coulter counting analysis; type: functional; settings: MDA-MB-231, 48 h; how it was run: as §1
KM12 = test: Growth inhibition of human KM12 cells after 48 hrs by coulter counting analysis; type: functional; settings: KM12, 48 h; how it was run: as §1
A498 = test: Growth inhibition of human A498 cells after 48 hrs by coulter counting analysis; type: functional; settings: A498, 48 h; how it was run: as §1
[11] = Growth inhibition of human HOP92 cells after 48 hrs by coulter counting analysis; type: functional; settings: HOP-92, 48 h; how it was run: as §1
[12] = Growth inhibition of human OVCAR8 cells after 48 hrs by coulter counting analysis; type: functional; settings: OVCAR-8, 48 h; how it was run: as §3
SK-MEL-2 = test: Growth inhibition of human SK-MEL-2 cells after 48 hrs by coulter counting analysis; type: functional; settings: SK-MEL-2, 48 h; how it was run: as §3
[13] = Growth inhibition of human BT549 cells after 48 hrs by coulter counting analysis; type: functional; settings: BT-549, 48 h; how it was run: as §1
[14] = Growth inhibition of human Hs 578T cells after 48 hrs by coulter counting analysis; type: functional; how it was run: as §1
NCI-H460 [15] = test: Growth inhibition of human NCI-H460 cells at 10 uM after 48 hrs by sulforhodamine B assay relative to control; type: functional; settings: NCI-H460, 48 h, read-out: GI
How it was run: (§4)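 NCI-60 primary screen at a single 10 µM dose. Continuous 48 h exposure, with growth or viability estimated by sulforhodamine B protein staining. Reported as percent growth inhibition of treated cells relative to untreated growth.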

MDA-MB-468 = test: Growth inhibition of human MDA-MB-468 cells at 10 uM after 48 hrs by sulforhodamine B assay relative to control; type: functional; settings: MDA-MB-468, 48 h, read-out: GI; how it was run: as §4
CCRF-CEM [16] = test: Growth inhibition of human CCRF-CEM cells at 10 uM after 48 hrs by sulforhodamine B assay relative to control; type: functional; settings: read-out: GI
How it was run: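 NCI-60 primary screen at a single dose of 10 µM with 48 h continuous exposure. Growth or viability read by sulforhodamine B protein staining and expressed as percent growth inhibition versus untreated cells.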

[17] = Growth inhibition of human UO31 cells at 10 uM after 48 hrs by sulforhodamine B assay relative to control; type: functional; settings: UO-31, 48 h, read-out: GI
How it was run: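 NCI-60 primary single-dose screen at 10 µM with continuous 48 h exposure. Cell viability/growth read by sulforhodamine B protein staining. Reported as percent growth inhibition relative to untreated cells.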

Sequence of Glycogen synthase kinase-3 beta (Homo sapiens) (P49841 whole entry, looked up): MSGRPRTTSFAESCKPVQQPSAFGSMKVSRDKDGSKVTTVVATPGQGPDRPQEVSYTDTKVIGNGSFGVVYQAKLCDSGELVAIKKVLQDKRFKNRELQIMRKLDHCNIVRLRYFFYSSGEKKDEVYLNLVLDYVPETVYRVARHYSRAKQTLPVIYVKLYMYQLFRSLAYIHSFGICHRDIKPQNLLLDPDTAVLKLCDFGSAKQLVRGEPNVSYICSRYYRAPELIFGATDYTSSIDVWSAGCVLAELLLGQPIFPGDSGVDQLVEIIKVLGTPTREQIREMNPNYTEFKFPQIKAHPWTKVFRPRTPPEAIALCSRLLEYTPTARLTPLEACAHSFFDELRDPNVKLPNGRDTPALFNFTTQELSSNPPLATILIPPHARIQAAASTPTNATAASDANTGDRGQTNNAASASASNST

Structure (SMILES) | GI50 [1] [µM] | GI50 [2] [µM] | GI50 (786-0) [µM] | GI50 (NCI-H460 [3]) [µM] | GI50 [4] [µM] | GI50 (U-251) [µM] | GI50 [5] [µM] | GI50 (M14) [µM] | GI50 [7] [µM] | GI50 [8] [µM] | GI50 (SW-620) [µM] | GI50 (SF-268) [µM] | inhibition [9] [%] | GI50 [10] [µM] | GI50 (SN12C) [µM] | GI50 (DU-145) [µM] | GI50 (MDA-MB-231) [µM] | GI50 (KM12) [µM] | GI50 [11] [µM] | GI50 [12] [µM] | also measured
COc1c(C(=O)/C=C/c2ccc(Cl)cc2)c(O)c(Br)c2occc12 | 2.2 | 3.47 | 2.99 | 2.99 | 6.04 | 3.22 | 2.09 | 4.82 | 4.18 | 3.07 | 2.71 | 3.5 | 30 | 2.37 | 3.77 | 4.07 | 4.33 | 3.49 | 1.39 | 3.43 | GI50 (HL-60(TB)): 1.72 µM; GI50 (Malme-3M): 2.61 µM; GI50 (CCRF-CEM [6]): 2.66 µM; GI50 (SNB-19): 8.24 µM; GI50 (A498): 3.92 µM; GI50 (SK-MEL-2): 4.16 µM
COc1c2occc2c(OC)c2c(=O)c(CN3CCOCC3)c(/C=C/c3ccc(Cl)cc3)oc12 | 2.18 | 1.9 | 3.09 | 2.05 | 2.76 | 3.05 | 2.84 | 2.76 | 2.85 | 3.12 | 3.32 | 2.81 | 5 | 2.36 | 3.05 | 2.63 | 2.92 | 2.1 | 1.28 | 2.78 | GI50 [13]: 2.38 µM; GI50 [14]: 1.9 µM; inhibition of growth at 10 µM (NCI-H460 [15]): 88%; GI50 (Malme-3M): 2.24 µM; GI50 (CCRF-CEM [6]): 1.78 µM; inhibition of growth at 10 µM (MDA-MB-468): 86%; GI50 (SK-MEL-2): 1.65 µM; inhibition of growth at 10 µM (CCRF-CEM [16]): 81%; inhibition of growth at 10 µM [17]: 61%
COc1c(C(=O)/C=C/c2ccccc2)c(O)cc2occc12 | 1.69 | 4.15 | 16.2 | 3.02 | 5.67 | 4.39 | 3.36 | 8.89 | 12.5 | 2.42 | 3.52 | 4.05 | 28 | 3.56 | 4.48 | 3.81 | 4.38 | 3.71 | 1.64 | 3.63 | GI50 [13]: 7.72 µM; GI50 [14]: 2.76 µM; GI50 (SNB-19): 7.33 µM; GI50 (A498): 7.97 µM; GI50 (SK-MEL-2): 12.4 µM; inhibition of growth at 10 µM (CCRF-CEM [16]): 65%; inhibition of growth at 10 µM [17]: 60%
C=CCc1c(O)c(C(=O)/C=C/c2ccccc2)c(OC)c2ccoc12 | 1.56 | 2.74 | 4.12 | 2.79 | 3.22 | 2.36 | 2.17 | 5.36 | 6.13 | 1.88 | 3.32 | 2.8 | 38 | 1.85 | 3.79 | 4.92 | 3.11 | 4.06 | 1.33 | 3.13 | GI50 [13]: 2.63 µM; GI50 [14]: 3.9 µM; GI50 (Malme-3M): 5.8 µM; GI50 (CCRF-CEM [6]): 2.75 µM; GI50 (SNB-19): 2.85 µM; GI50 (A498): 1.74 µM; GI50 (SK-MEL-2): 3.04 µM
